Measurements reported in ChEMBL document CHEMBL3272094 (J Med Chem, 1978).
The source made the active and inactive calls. The rule behind the calls is not given here.

Columns and labels:
[1] = target: Beta-2 adrenergic receptor (Cavia porcellus) (UniProt Q8K4Z4); conditions: Trachea
[2] = target: Beta-2 adrenergic receptor (Cavia porcellus) (UniProt Q8K4Z4); conditions: Trachea; remark: listed apart in the source
[3] = system: Rattus norvegicus; test: Hypertensive effect in Wistar rat assessed as change in mean arterial pressure at 1000 nmol/kg (reference value: 7 +/- 2 mmHg); format: functional, Artery
Procedure, shortened: (§1)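 Intact rats; femoral or jugular vein cannulated. Doses of 1–1000 nmol/kg given as a 0.5 mL/kg iv saline bolus, each followed by a heparinized saline flush. Arterial pressure and heart rate taken from the oxygraph recording. A saline control was injected first. For the propranolol group, 1.0 mg/kg propranolol was given 5 min before 1.0 μmol/kg. Means ± SEM, n=3–4.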

[4] = target: Beta-1 adrenergic receptor (Cavia porcellus) (UniProt B0FL73); test: Agonist activity at beta-1 adrenergic receptor in guinea pig atria assessed as effect on force of atrial contraction relative to (R,S)-isoproterenol; conditions: Cardiac atrium
Procedure, shortened: (§2)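 Guinea pig atria (male, 400–900 g; some given reserpine 5.0 mg/kg ip 24 h before) in oxygenated bath at 37.0 °C, diastolic tension 1 g, steady beating reached first. Cumulative doses given 1 min apart. […] Points are means of ≥4 atria.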

[5] = target: Beta-1 adrenergic receptor (Cavia porcellus) (UniProt B0FL73); test: Positive chronotropic activity at beta-1 adrenergic receptor in guinea pig atria assessed as effect on force of atrial contraction up to 3 x 10^-4 M in presence of propranolol; conditions: Cardiac atrium, in the assay text read “atrial rate” for “force of atrial contraction”
Procedure, shortened: (§3)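 Cumulative dosing of guinea pig atria up to 3×10⁻⁴ M with 10⁻⁶ M propranolol in the bath, at 37.0 °C with 1 g diastolic tension.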

[6] = system: Rattus norvegicus; test: Hypertensive effect in Wistar rat assessed as change in mean arterial pressure at 100 nmol/kg up to 15 mins (reference value: 7 +/- 2 mmHg); format: functional, Artery; conditions: in the assay text read “up to 1 min” for “up to 15 mins”
Procedure, shortened: as §1

[7] = target: Beta-2 adrenergic receptor (Cavia porcellus) (UniProt Q8K4Z4); test: Agonist activity at beta-2 adrenergic receptor in guinea pig trachea assessed as tracheal relaxation in presence of propranolol
[8] = system: Rattus norvegicus; test: Hypertensive effect in Wistar rat assessed as increase in heart rate at 100 nmol/kg up to 1 min (reference value: 1 +/- 0.1 beats/min); format: functional; conditions: in the assay text read “up to 15 mins” for “up to 1 min”
Procedure, shortened: as §1

[9] = target: Beta-1 adrenergic receptor (Cavia porcellus) (UniProt B0FL73); test: Ionotropic activity at beta-1 adrenergic receptor in guinea pig atria assessed as effect on atrial rate up to 3 x 10^-4 M in presence of propranolol; conditions: Cardiac atrium, in the assay text read “force of atrial contraction” for “atrial rate”
Procedure, shortened: as §3

[10] = target: Beta-2 adrenergic receptor (Cavia porcellus) (UniProt Q8K4Z4); test: Agonist activity at beta-2 adrenergic receptor in guinea pig trachea assessed as tracheal relaxation relative to (R,S)-isoproterenol; set-up: Activity: scale not given: the % may be the effect or the level left
Procedure, shortened: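 Tracheal chain from male guinea pig (some reserpine-pretreated, 5.0 mg/kg ip 24 h before), equilibrated 30 min at 1 g tension and contracted with 3.0×10⁻⁶ M methacholine for 10 min.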

[11] = target: Beta-1 adrenergic receptor (Cavia porcellus) (UniProt B0FL73); conditions: Cardiac atrium
[12] = target: Beta-1 adrenergic receptor (Cavia porcellus) (UniProt B0FL73); test: Agonist activity at beta-1 adrenergic receptor in guinea pig atria assessed as effect on atrial rate relative to (R,S)-isoproterenol; conditions: Cardiac atrium
Procedure, shortened: as §2

[13] = system: Rattus norvegicus; test: Hypertensive effect in Wistar rat assessed as increase in heart rate at 1 nmol/kg (reference value: 1 +/- 0.1 beats/min); format: functional
Procedure, shortened: as §1

[14] = system: Rattus norvegicus; test: Hypertensive effect in Wistar rat assessed as increase in heart rate at 1000 nmol/kg (reference value: 1 +/- 0.1 beats/min); format: functional
Procedure, shortened: as §1

[15] = system: Rattus norvegicus; test: Hypertensive effect in Wistar rat assessed as change in mean arterial pressure at 1 nmol/kg (reference value: 7 +/- 2 mmHg); format: functional, Artery
Procedure, shortened: as §1

[16] = target: Beta-1 adrenergic receptor (Cavia porcellus) (UniProt B0FL73); conditions: Cardiac atrium; remark: listed apart in the source
[17] = system: Rattus norvegicus; test: Hypertensive effect in Wistar rat assessed as increase in heart rate at 10 nmol/kg (reference value: 1 +/- 0.1 beats/min); format: functional
Procedure, shortened: as §1

[18] = system: Rattus norvegicus; test: Hypertensive effect in Wistar rat assessed as change in mean arterial pressure at 10 nmol/kg (reference value: 7 +/- 2 mmHg); format: functional, Artery
Procedure, shortened: as §1

[19] = organism: Cavia porcellus; test: Ratio of relative activity for guinea pig beta-2 adrenergic receptor to relative activity for guinea pig beta-1 adrenergic receptor
[20] = system: Rattus norvegicus; test: Hypertensive effect in Wistar rat assessed as change in mean arterial pressure at 1000 nmol/kg in presence of propranolol (reference value: 7 +/- 2 mmHg); format: functional, Artery
Procedure, shortened: as §1

[21] = system: Rattus norvegicus; test: Hypertensive effect in Wistar rat assessed as increase in heart rate at 1000 nmol/kg in presence of propranolol (reference value: 1 +/- 0.1 beats/min); format: functional
Procedure, shortened: as §1

[22] = Competitive inhibition of tyrosine hydroxylase (unknown origin); set-up: species or system Homo sapiens
[23] = Octanol-water partition coefficient, log P of the compound; format: physicochemical
[24] = system: Felis catus; test: Inhibition of isoproterenol-induced tachycardia in cat at 100 ug/kg; format: functional
[25] = system: Rattus norvegicus; test: Hypertensive effect in Wistar rat assessed as tachyphylaxis at 20 umol/kg administered repeatedly followed by infusion of 128 umol/kg for 90 secs in presence of reserpine; format: functional, organism-based
Procedure, shortened: (§4)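 Reserpine-pretreated rat given repeated iv injections of 20 μmol/kg, then 128 μmol/kg infused over 90 s. Arterial blood pressure recorded continuously, including time to return to preinjection level.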

[26] = system: Rattus norvegicus; test: Hypertensive effect in Wistar rat assessed as mean pressor response at 1 umol/kg in presence of reserpine; format: functional
Procedure, shortened: (§5)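 Rats given 1 or 10 μmol/kg iv as a 0.5 mL/kg saline bolus. Mean arterial pressure recorded and the pressor response corrected for the saline injection artifact. Reserpine groups received 2.5 mg/kg ip at 48 and 24 h before. Phentolamine 10 mg/kg iv was given 1 min before dosing. Means ± SEM, n=3–6.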

[27] = organism: Cavia porcellus; test: Agonist activity at alpha-adrenergic receptor in guinea pig aortic strip assessed as induction of contraction relative to norepinephrine
Procedure, shortened: (§6)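 Spirally cut thoracic aortic strip (3 cm × 2 mm) from male guinea pig (400–900 g), in modified Krebs at 37.0 °C, gassed 95% O2/5% CO2. Initial tension 0.5 g, equilibrated ≥2 h. Isometric contraction recorded over cumulative dose-response curves, with each dose held until the response levelled (10 min). Responses expressed as % of maximum contraction to 10⁻⁴ M norepinephrine added after the last dose.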

[28] = system: Rattus norvegicus; test: Hypertensive effect in Wistar rat assessed as increase in blood pressure at 20 umol/kg administered repeatedly after 15 mins in presence of reserpine; format: functional, organism-based
Procedure, shortened: as §4

[29] = system: Rattus norvegicus; test: Hypertensive effect in Wistar rat assessed as mean arterial pressure at 10 umol/kg in presence of phentolamine; format: functional, Artery
Procedure, shortened: as §5

[30] = system: Rattus norvegicus; test: Hypertensive effect in Wistar rat assessed as increase in blood pressure at 20 umol/kg administered repeatedly followed by infusion of 128 umol/kg for 90 secs in presence of reserpine; format: functional
Procedure, shortened: as §4

[31] = organism: Cavia porcellus; test: Agonist activity at alpha-adrenergic receptor in guinea pig aortic strip assessed as induction of contraction up to 3 x 10^-3 M in presence of phentolamine
[32] = system: Rattus norvegicus; test: Hypertensive effect in Wistar rat assessed as increase in blood pressure at 20 umol/kg administered repeatedly in presence of reserpine; format: functional
Procedure, shortened: as §4

[33] = system: Rattus norvegicus; test: Hypertensive effect in Wistar rat assessed as mean pressor response at 10 umol/kg; format: functional
Procedure, shortened: as §5

[34] = system: Rattus norvegicus; test: Hypertensive effect in Wistar rat assessed as mean arterial pressure at 1 umol/kg in presence of reserpine; format: functional, Artery
Procedure, shortened: as §5

[35] = system: Rattus norvegicus; test: Hypertensive effect in Wistar rat assessed as mean pressor response at 10 umol/kg in presence of reserpine; format: functional
Procedure, shortened: as §5

[36] = system: Rattus norvegicus; test: Hypertensive effect in Wistar rat assessed as mean pressor response at 10 umol/kg in presence of phentolamine and reserpine; format: functional
Procedure, shortened: as §5

[37] = system: Rattus norvegicus; test: Hypertensive effect in Wistar rat assessed as mean arterial pressure at 10 umol/kg in presence of reserpine; format: functional, Artery
Procedure, shortened: as §5

[38] = system: Rattus norvegicus; test: Hypertensive effect in Wistar rat assessed as mean pressor response at 1 umol/kg; format: functional
Procedure, shortened: as §5

[39] = system: Rattus norvegicus; test: Hypertensive effect in Wistar rat assessed as mean arterial pressure at 10 umol/kg in presence of phentolamine and reserpine; format: functional, Artery
Procedure, shortened: as §5

[40] = system: Rattus norvegicus; test: Hypertensive effect in Wistar rat assessed as increase in mean arterial pressure at 10 umol/kg relative to control; format: functional, Artery
Procedure, shortened: as §5

[41] = organism: Cavia porcellus; test: Agonist activity at alpha-adrenergic receptor in guinea pig aortic strip assessed as induction of contraction
Procedure, shortened: as §6

[42] = system: Rattus norvegicus; test: Hypertensive effect in Wistar rat assessed as mean arterial pressure at 1 umol/kg; format: functional, Artery
Procedure, shortened: as §5

[43] = system: Rattus norvegicus; test: Hypertensive effect in Wistar rat assessed as mean arterial pressure at 10 umol/kg; format: functional, Artery
Procedure, shortened: as §5

[44] = system: Rattus norvegicus; test: Hypertensive effect in Wistar rat assessed as mean pressor response at 10 umol/kg in presence of phentolamine; format: functional
Procedure, shortened: as §5

Sequence of Beta-1 adrenergic receptor (Cavia porcellus) (B0FL73 1-467): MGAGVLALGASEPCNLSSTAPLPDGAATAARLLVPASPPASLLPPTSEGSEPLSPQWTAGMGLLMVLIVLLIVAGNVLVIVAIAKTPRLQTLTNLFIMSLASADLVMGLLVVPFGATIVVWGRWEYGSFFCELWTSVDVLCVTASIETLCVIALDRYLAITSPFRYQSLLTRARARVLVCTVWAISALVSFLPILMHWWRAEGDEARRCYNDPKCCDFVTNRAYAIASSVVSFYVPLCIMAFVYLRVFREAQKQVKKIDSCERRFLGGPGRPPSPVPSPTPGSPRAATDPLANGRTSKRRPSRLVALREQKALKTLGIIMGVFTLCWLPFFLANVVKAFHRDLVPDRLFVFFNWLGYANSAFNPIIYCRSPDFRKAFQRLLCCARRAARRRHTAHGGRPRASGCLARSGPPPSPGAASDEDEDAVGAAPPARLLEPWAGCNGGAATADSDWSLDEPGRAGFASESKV
Sequence of Beta-2 adrenergic receptor (Cavia porcellus) (Q8K4Z4 whole entry, looked up): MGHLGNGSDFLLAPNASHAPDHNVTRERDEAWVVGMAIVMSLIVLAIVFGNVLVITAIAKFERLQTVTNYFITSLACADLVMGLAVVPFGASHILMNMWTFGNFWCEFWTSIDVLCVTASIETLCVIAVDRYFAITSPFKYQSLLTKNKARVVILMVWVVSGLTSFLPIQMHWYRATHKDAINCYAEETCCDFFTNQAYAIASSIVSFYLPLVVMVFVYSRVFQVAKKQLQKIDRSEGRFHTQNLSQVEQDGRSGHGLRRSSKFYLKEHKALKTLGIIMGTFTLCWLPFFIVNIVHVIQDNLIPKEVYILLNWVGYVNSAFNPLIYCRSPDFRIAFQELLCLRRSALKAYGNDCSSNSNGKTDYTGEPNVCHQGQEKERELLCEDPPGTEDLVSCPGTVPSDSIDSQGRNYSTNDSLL

CC(C)NCC(O)c1ccc(O)c(O)c1 (racemic)
ED50 [1]: 2.1 ×10⁻⁸ M | ED50 [2]: 7.8 ×10⁻⁸ M | pD2 [2]: 7.1

CC(C)NCC(O)c1ccc2[nH]cnc2c1 (racemic)
Activity [3]: -30 mmHg | %max [4]: 33% | Activity [5]: inactive | Activity [6]: -12 mmHg | fold change (FC) [7]: 2 | Activity [8]: 65 bpm | Activity [9]: inactive | %max [10]: 58% | Activity [10]: 4.79% | ED50 [11]: 6.2 µM | pD2 [11]: 5.21 | %max [12]: 50% | Activity [12]: 0.355% | Activity [13]: 1 bpm | Activity [14]: 59 bpm | Activity [15]: 4 mmHg | ED50 [16]: 3.8 µM | pD2 [16]: 5.42 | Activity [17]: 12 bpm | Activity [18]: -6 mmHg | Ratio [19]: 13.5 | Activity [20]: 3 mmHg | Activity [21]: 13 bpm | ED50 [2]: 1.6 µM | pD2 [2]: 5.78

N[C@@H](Cc1ccc2[nH]cnc2c1)C(=O)O
Ki [22]: 20 µM

Oc1ccccc1O [CATECHOL]
logP [23]: 0.88

CC(C)NCC(O)c1ccc2[nH]c(=O)[nH]c2c1 (configuration not stated)
inhibition in vivo at 0.1 mg/kg [24]: 35%

NCC(O)c1ccc2[nH]cnc2c1 (racemic)
Activity [25]: inactive | Activity [26]: 9 mmHg | Activity [27]: 41% | Activity [28]: inactive | Activity [29]: 46 mmHg | Activity [30]: 150 mmHg | Activity [31]: inactive | Activity [32]: 150 mmHg | Activity [33]: 39 mmHg | Activity [34]: 73 mmHg | Activity [35]: 40 mmHg | Activity [36]: -5 mmHg | Activity [37]: 70 mmHg | Activity [38]: 8 mmHg | Activity [39]: 48 mmHg | Activity [40]: 40% | ED50 [41]: 8 µM | Activity [42]: 82 mmHg | Activity [43]: 98 mmHg | Activity [44]: -4 mmHg

NC[C@H](O)c1ccc(O)c(O)c1
ED50 [41]: 1.1 µM
